Data published in ChEMBL document CHEMBL1129682, “(S)-(-)-4-[4-[2-(isochroman-1-yl)ethyl]-piperazin-1-yl] benzenesulfonamide, a selective dopamine D4 antagonist” (J Med Chem, 1996).

How the values were obtained:
[1] = molecular target: Adrenergic receptor alpha-2 (Rattus norvegicus) (UniProt P22086+P19328+P22909); experiment: […] against binding of [3H]clonidine to cloned mammalian Alpha-2 adrenergic receptor expressed in cultured cells or from rat whole brain at 1 uM
[2] = molecular target: Serotonin 2 (5-HT2) receptor (Rattus norvegicus, UniProt P30994+P08909+P14842); experiment: Binding affinity of [3H]ketanserin towards 5-hydroxytryptamine 2 receptor in cloned mammalian receptor expressed in cultured cells or from rat whole brain.; assay type: cell-based
[3] = molecular target: T1, 5-hydroxytryptamine receptor 1A (Rattus norvegicus, UniProt P19327); experiment: Binding affinity of [3H]-8-OH-DPAT towards 5-hydroxytryptamine 1A receptor in cloned mammalian receptor expressed in cultured cells or from rat whole brain.; assay type: cell-based
T1 sequence (P19327 whole entry): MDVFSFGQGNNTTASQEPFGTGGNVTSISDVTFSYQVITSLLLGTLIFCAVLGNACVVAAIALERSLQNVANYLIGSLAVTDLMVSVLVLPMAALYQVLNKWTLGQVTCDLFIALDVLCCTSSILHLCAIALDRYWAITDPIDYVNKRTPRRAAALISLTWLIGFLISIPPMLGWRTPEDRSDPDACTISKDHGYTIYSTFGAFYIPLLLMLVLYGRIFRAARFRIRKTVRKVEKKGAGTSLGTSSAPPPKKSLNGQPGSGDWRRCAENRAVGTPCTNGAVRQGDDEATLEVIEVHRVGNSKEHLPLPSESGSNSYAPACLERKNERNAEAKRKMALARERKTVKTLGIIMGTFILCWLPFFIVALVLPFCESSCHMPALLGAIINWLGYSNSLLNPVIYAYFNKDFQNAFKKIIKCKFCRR
In short: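 Radioligand displacement with [3H]-8-OH-DPAT on membranes from cloned mammalian 5-HT1A receptor expressed in cultured cells.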

D(4) dopamine receptor = molecular target: T2, D(4) dopamine receptor (Rattus norvegicus, UniProt P30729); experiment: Binding affinity of [3H]spiperone towards Dopamine receptor D4 expressed in cultured cells or from rat whole brain.; assay type: cell-based
T2 sequence (P30729 whole entry): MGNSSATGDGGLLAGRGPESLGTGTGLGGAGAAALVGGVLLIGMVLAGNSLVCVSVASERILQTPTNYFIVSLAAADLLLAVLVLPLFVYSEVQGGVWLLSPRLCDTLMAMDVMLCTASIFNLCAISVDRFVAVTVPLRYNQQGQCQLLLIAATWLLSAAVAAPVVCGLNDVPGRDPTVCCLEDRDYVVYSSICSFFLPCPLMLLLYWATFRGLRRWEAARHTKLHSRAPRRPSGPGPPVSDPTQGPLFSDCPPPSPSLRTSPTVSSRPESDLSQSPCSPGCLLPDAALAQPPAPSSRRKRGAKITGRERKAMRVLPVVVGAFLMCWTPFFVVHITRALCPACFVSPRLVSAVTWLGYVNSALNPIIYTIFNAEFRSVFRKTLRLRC

[4] = molecular target: Adrenergic receptor alpha-1 (Rattus norvegicus) (UniProt P15823+P23944+P43140); experiment: (§1) […] against binding of [3H]prazosin to cloned mammalian Alpha-1 adrenergic receptor expressed in cultured cells or from rat whole brain […]; assay type: cell-based
D(3) dopamine receptor = D(3) dopamine receptor (Rattus norvegicus, UniProt P19020); experiment: Binding affinity of [3H]spiperone towards Dopamine receptor D3 in cloned mammalian receptor expressed in cultured cells or from rat whole brain.; assay type: cell-based
Sequence of D(3) dopamine receptor (P19020 whole entry): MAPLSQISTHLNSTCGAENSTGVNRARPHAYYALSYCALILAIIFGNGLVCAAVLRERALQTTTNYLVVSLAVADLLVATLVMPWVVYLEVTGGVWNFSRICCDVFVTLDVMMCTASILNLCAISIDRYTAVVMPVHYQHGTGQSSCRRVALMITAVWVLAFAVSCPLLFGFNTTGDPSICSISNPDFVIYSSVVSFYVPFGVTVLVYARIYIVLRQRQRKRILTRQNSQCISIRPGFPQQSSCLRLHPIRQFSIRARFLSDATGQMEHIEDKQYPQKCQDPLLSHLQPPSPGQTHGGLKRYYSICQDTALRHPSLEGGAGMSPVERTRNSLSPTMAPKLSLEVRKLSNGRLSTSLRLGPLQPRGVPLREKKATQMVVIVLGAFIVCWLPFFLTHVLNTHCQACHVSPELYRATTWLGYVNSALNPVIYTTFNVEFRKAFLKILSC
In short: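 Radioligand displacement on membranes from cloned mammalian receptors expressed in cultured cells. D1 used [3H]SCH23390 and D3 used [3H]spiperone.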

D(2) dopamine receptor [5] = molecular target: T3, D(2) dopamine receptor (Rattus norvegicus, UniProt P61169); experiment: Binding affinity of [3H]U-86170 towards Dopamine receptor D2 in cloned mammalian receptor expressed in cultured cells or from rat whole brain; assay type: cell-based
T3 sequence (P61169 whole entry): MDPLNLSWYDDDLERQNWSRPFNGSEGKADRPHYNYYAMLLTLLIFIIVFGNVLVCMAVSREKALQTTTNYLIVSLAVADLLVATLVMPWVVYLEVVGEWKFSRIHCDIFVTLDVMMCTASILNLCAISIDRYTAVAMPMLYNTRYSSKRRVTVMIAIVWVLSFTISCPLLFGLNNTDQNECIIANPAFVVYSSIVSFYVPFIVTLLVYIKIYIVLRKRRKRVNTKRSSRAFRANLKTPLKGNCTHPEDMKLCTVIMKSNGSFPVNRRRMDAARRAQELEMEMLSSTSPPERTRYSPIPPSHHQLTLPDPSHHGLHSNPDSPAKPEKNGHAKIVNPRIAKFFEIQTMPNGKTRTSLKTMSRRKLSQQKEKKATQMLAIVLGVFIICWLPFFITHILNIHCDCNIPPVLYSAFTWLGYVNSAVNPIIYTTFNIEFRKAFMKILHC

D(1A) dopamine receptor = D(1A) dopamine receptor (Rattus norvegicus, UniProt P18901); experiment: Binding affinity of [3H]SCH-23,390 towards Dopamine receptor D1 in cloned mammalian receptor expressed in cultured cells or from rat whole brain.; assay type: cell-based
Sequence of D(1A) dopamine receptor (P18901 whole entry): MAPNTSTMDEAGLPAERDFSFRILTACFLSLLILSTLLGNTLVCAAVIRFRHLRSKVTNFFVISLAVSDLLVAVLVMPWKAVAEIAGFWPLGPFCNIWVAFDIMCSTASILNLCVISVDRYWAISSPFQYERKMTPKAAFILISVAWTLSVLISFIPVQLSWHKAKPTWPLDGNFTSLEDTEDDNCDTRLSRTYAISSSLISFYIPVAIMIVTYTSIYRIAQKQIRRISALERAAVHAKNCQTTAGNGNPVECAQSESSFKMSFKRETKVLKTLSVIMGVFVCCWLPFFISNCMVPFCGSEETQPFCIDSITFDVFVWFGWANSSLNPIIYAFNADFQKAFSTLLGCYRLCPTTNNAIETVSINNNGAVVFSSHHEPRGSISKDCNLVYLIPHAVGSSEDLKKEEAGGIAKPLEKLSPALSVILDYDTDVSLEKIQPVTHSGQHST

[6] = molecular target: T4, Adrenergic receptor alpha-1 (Rattus norvegicus, UniProt P15823+P23944+P43140); experiment: as §1; assay type: cell-based
T4 sequence (P15823 whole entry): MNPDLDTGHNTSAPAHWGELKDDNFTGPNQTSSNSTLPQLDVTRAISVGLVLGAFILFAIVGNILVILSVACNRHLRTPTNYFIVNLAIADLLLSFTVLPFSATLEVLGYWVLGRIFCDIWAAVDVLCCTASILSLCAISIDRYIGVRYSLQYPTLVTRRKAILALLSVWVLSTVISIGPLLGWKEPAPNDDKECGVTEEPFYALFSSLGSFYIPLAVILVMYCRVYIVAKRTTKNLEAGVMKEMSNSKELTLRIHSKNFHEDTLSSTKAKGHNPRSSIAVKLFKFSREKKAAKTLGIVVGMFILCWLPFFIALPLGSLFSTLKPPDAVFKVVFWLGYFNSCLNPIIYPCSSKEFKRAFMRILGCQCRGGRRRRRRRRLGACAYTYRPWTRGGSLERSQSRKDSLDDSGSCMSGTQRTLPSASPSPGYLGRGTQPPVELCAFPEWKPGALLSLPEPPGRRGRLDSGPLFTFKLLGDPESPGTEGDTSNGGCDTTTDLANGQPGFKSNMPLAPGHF
T4 sequence (P23944 whole entry): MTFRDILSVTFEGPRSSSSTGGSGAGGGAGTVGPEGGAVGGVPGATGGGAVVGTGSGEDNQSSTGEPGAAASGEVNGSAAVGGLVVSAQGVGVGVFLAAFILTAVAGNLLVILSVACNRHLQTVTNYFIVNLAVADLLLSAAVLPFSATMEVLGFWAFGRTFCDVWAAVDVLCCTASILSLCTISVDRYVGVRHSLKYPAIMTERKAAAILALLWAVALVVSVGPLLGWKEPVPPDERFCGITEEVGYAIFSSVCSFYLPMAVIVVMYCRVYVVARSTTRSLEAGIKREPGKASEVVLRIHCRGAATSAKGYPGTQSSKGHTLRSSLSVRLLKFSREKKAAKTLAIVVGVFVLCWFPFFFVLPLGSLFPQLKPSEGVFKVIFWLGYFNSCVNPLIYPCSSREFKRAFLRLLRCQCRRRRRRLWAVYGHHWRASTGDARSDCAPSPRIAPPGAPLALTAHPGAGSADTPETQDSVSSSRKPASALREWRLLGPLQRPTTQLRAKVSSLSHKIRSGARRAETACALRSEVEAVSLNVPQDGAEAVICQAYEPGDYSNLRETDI
T4 sequence (P43140 whole entry): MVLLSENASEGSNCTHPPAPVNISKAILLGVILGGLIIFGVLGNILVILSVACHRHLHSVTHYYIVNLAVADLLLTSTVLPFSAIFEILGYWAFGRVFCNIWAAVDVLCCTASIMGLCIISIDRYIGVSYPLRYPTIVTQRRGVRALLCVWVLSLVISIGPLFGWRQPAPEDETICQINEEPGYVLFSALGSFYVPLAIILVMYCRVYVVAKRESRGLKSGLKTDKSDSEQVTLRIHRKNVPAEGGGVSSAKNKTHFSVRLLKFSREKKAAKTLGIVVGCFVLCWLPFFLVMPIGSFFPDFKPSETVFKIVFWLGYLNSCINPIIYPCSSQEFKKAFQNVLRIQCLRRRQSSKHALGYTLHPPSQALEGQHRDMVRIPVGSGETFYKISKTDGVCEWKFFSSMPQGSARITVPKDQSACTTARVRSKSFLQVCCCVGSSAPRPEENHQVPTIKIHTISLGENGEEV

[7] = molecular target: T5, Adrenergic receptor alpha-2 (Rattus norvegicus, UniProt P22086+P19328+P22909); experiment: […] against binding of [3H]clonidine to cloned mammalian Alpha-2 adrenergic receptor expressed in cultured cells or from rat whole brain
T5 sequence (P22086 whole entry): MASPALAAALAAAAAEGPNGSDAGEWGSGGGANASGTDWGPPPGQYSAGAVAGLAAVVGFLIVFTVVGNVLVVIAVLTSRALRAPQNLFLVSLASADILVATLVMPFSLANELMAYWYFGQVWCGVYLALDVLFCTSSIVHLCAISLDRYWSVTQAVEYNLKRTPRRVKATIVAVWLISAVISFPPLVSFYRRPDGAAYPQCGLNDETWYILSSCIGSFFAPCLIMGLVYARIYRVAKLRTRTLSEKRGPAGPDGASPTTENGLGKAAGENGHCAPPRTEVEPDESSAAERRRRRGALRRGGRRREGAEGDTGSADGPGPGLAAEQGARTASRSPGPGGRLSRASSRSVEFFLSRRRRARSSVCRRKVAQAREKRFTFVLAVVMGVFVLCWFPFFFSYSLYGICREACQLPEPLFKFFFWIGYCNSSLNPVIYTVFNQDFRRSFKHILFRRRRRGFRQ
T5 sequence (P19328 whole entry): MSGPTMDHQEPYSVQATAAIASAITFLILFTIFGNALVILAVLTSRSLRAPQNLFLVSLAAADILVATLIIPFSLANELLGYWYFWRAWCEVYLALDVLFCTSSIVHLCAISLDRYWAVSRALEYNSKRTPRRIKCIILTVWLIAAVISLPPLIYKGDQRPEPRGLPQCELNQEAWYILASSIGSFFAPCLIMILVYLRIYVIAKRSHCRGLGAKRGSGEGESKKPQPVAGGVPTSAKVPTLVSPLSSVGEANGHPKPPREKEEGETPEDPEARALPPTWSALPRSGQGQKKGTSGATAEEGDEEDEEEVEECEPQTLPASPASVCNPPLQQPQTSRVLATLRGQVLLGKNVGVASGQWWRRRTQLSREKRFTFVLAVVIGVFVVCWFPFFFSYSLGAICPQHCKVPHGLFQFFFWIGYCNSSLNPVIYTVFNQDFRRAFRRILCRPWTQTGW
T5 sequence (P22909 whole entry): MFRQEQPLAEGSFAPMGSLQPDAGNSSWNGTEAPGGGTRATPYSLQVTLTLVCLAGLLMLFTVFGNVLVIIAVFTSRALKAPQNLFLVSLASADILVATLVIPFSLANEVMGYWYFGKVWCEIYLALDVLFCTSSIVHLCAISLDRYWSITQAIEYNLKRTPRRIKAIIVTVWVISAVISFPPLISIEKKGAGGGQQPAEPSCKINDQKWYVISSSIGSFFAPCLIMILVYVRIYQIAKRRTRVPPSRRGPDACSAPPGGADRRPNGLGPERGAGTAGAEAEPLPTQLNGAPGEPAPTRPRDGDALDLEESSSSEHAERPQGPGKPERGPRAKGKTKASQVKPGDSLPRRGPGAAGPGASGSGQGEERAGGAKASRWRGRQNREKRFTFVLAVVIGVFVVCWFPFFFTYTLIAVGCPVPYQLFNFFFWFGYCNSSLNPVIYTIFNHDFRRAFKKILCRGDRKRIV

D(2) dopamine receptor [8] = molecular target: T3, D(2) dopamine receptor; experiment: Binding affinity to rat Dopamine receptor D2 expressed in CHO cells was determined using [3H]U-86170 as radioligand
Translocator protein [9] = molecular target: Translocator protein (Mus musculus, UniProt P50637); experiment: Displacement of [3H]PK11195 binding from peripheral benzodiazepine receptor in MA-10 mouse tumor Leydig cells; assay type: cell-based
Sequence of Translocator protein (Mus musculus, UniProt P50637) (P50637 whole entry, looked up): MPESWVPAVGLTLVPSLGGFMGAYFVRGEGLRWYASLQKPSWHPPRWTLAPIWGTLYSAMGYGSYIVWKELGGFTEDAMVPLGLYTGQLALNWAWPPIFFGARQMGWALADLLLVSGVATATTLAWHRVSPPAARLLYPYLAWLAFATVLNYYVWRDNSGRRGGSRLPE

Translocator protein [10] = molecular target: Translocator protein (Rattus norvegicus, UniProt P16257); experiment: Displacement of [3H]PK11195 binding from peripheral benzodiazepine receptor in C6 rat glioma cell line; assay type: cell-based
Sequence of Translocator protein (Rattus norvegicus, UniProt P16257) (P16257 whole entry, looked up): as the sequence (P50637 whole entry, looked up) above, with P2S, E3Q, V67I, D77E, A110V, L113M, V149M, P168T counted along it

SMILES	inhibition [1] [%]	Ki [2] [nM]	Ki [3] [nM]	Ki (D(4) dopamine receptor) [nM]	inhibition [4] [%]	Ki (D(3) dopamine receptor) [nM]	Ki (D(2) dopamine receptor [5]) [nM]	Ki (D(1A) dopamine receptor) [nM]	Ki [6] [nM]	Ki [7] [nM]	Ki (D(2) dopamine receptor [8]) [nM]	IC50 (Translocator protein [9]) [nM]	IC50 (Translocator protein [10]) [nM]
COc1ccc(N2CCN(CC[C@H]3OCCc4ccccc43)CC2)cc1	0	30	> 1600	25	36	220	> 1800	> 2400					
NS(=O)(=O)c1ccc(N2CCN(CC[C@@H]3OCCc4ccccc43)CC2)cc1 [SONEPIPRAZOLE]		> 1800	> 3700	7.2		5800	> 4300		> 4900	> 2600			
COc1ccc(N2CCN(CC[C@@H]3OCCc4ccccc43)CC2)cc1	9	28	490	2.2	20	1300		> 2400			790		
Cc1ccc2c(c1)C(N1CCN(C)CC1)=Nc1cccnc1N2				21									
Fc1ccc(N2CCN(CCC3OCCc4ccccc43)CC2)cc1 (stereo unspecified)		5.8	120	3		240	160	410	38	140			
CCCCCCN(CCCCCC)C(=O)Cc1c(-c2ccc(F)cc2)[nH]c2ccccc12												10	10
CN1C(=O)CN=C(c2ccc(Cl)cc2)c2cc(Cl)ccc21 [RO-54864]												10	
NS(=O)(=O)c1ccc(N2CCN(CC[C@H]3OCCc4ccccc43)CC2)cc1	15		2400	100	41	2900	5600						
COc1cc2c(cc1OC)C(CCN1CCN(c3ccc(F)cc3)CC1)OCC2 (stereo unspecified)	75	2.1	93	24	100		400	26					
COc1ccc(N2CCN(CCC3OCCc4ccccc43)CC2)cc1 (stereo unspecified)		76	1100	1.4		1200	1100	> 2400	1280	1800			
